Data set [1] deals with T1, Dihydroorotate dehydrogenase (Plasmodium falciparum, UniProt Q54A96).
T1 sequence (Q54A96 whole entry): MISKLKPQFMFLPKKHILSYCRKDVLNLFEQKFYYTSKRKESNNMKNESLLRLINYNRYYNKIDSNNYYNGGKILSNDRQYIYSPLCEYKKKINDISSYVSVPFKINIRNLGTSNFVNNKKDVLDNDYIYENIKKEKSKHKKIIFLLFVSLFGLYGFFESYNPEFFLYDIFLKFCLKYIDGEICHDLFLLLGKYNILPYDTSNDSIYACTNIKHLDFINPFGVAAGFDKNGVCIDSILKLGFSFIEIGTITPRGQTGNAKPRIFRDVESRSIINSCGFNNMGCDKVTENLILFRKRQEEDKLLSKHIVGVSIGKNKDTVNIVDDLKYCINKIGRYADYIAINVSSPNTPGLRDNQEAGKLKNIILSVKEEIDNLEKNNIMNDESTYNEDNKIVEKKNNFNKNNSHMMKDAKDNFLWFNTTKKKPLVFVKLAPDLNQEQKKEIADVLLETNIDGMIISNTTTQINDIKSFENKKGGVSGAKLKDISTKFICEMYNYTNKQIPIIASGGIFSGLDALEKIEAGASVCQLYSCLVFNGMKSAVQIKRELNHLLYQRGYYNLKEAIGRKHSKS
Briefly: Inhibition of Plasmodium falciparum DHODH expressed in Escherichia coli DH5alpha using 2,6-dichoroindophenol substrate by spectrophotometric analysis. The gist of the method: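 Recombinant purified enzyme; colorimetric steady-state assay following DCIP (120 micromolar) reduction at 600 nm, coupled to CoQ_D reoxidation. Started with enzyme (5–10 nM final), 20 °C. IC50 fitted across inhibitor concentrations, triplicate points each.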

The nature of data set [2]: Inhibition of Plasmodium berghei DHODH expressed in Escherichia coli DH5alpha using 2,6-dichoroindophenol substrate by spectrophotometric analysis.
Data set [3] concerns the target Dihydroorotate dehydrogenase (quinone), mitochondrial (Homo sapiens, UniProt Q02127). Briefly: Inhibition of human DHODH expressed in Escherichia coli BL21(DE3) using 2,6-dichoroindophenol substrate by spectrophotometric analysis.
The subject of a further data set is Plasmodium falciparum. Briefly: Antiplasmodial activity against Plasmodium falciparum 3D7 infected in human erythrocytes assessed as inhibition of [3H]hypoxanthine incorporation after 48 hrs. The class given is functional, organism-based. The gist of the method:
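Clone 3D7 grown in RPMI-1640 with 20% human type A+ plasma and 2% (w/v) red blood cells. Proliferation measured by standard [3H]-hypoxanthine uptake in infected erythrocytes.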

The subject of data set [4] is Liver microsomes. In words: Half life in human liver microsomes at 1 uM by LC/MS analysis. In kind it is ADME, Microsome. A digest of the protocol: (§1)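 Compound at 1 μM incubated at 37°C with pooled human or mouse liver microsomes (0.4 mg/mL protein). Reaction started with NADPH-regenerating system (1 mg/mL NADP, 1 mg/mL glucose-6-phosphate, 1 U/mL G6PDH, 0.67 mg/mL MgCl2) and quenched at time points with ice-cold acetonitrile. Parent loss tracked by LC/MS against a microsomal-matrix calibration curve. First-order depletion rate constant came from an exponential decay fit.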

Data set [5] concerns Liver microsomes. In words: Drug metabolism in human liver microsomes by LC/MS analysis. The class given is ADME, Microsome. A digest of the protocol:
as §1
Background: Liver microsomes are a subcellular fraction often used to study metabolism.

In data set [6] the test system is Liver microsomes. In words: Intrinsic clearance in human liver microsomes assessed per mg of protein at 1 uM by LC/MS analysis. In kind it is ADME, Microsome. The gist of the method:
as §1

A further data set relates to Plasmodium berghei. Briefly: Antimalarial activity against erythrocytic stage of Plasmodium berghei NK65 infected in BALB/c mouse assessed as reduction in parasitemia at 50 mg/kg, po administered QD for 4 days starting 1 day post-infection measured 24 hrs post-last dose relative to vehicle-treated control. The class given is functional. Also noted: scale not given: the % may be the effect or the level left. A digest of the protocol:
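Female BALB/c mice, 8–10 weeks old, infected IP with 2×10^7 infected erythrocytes (200 μL) 24 h before first dose; minimum 0.1% parasitemia confirmed before treatment. Oral dosing 1× daily for 4 consecutive days, vehicle or chloroquine (10 mg/kg oral, same schedule) as controls. Parasitemia from Wright-Giemsa-stained thin blood smears, tail-vein bleeds daily.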

For the next data set, the system named is Mus musculus. In words: Toxicity in Swiss mouse assessed as adverse effects at 10 mg/kg, po. In kind it is organism-based. The following applies: in vivo. Also noted: dose 10 mg/kg, route oral. The gist of the method: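 Mice watched for adverse reactions after one oral 10 mg/kg dose, given as a suspension in aqueous carboxymethylcellulose/benzyl alcohol/Tween 80 vehicle.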

Data set [7] is described as follows: Plasma concentration in Swiss mouse at 10 mg/kg, po at 16 hrs. In kind it is ADME, organism-based. On the set-up: dose 10 mg/kg, route oral. A digest of the protocol:
(§2)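 Single 10 mg/kg oral gavage dose (0.1 mL) given as a suspension in 0.5% w/v Na carboxymethylcellulose, 0.5% v/v benzyl alcohol, 0.4% v/v Tween 80. Food and water ad libitum. One cardiac-puncture blood sample per mouse at 1, 2, 4, 7.5, 16 and 24 h. Heparinised plasma stored at –20°C, acetonitrile-precipitated and quantified by LC-MS against a plasma calibration curve; quantitation limit 0.003 μM.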

The nature of data set [8]: Plasma concentration in Swiss mouse at 10 mg/kg, po up to 4 hrs. On the set-up: dose 10 mg/kg, route oral. The class given is ADME, organism-based. A digest of the protocol:
as §2

The nature of data set [9]: Cmax in Swiss mouse at 10 mg/kg, po. The class given is ADME, organism-based. On the set-up: dose 10 mg/kg, route oral. Particulars: in vivo; call rule not given here. The gist of the method: as §2
Data set [10] can be described thus: Drug metabolism in mouse liver microsomes by LC/MS analysis. In kind it is ADME, Microsome. A digest of the protocol:
as §1

The test system of data set [11] is Liver. In words: Intrinsic clearance in mouse liver microsomes assessed per mg of protein at 1 uM by LC/MS analysis. The class given is ADME, Microsome. The gist of the method:
as §1

Data set [12] has as its system Liver. Briefly: Half life in mouse liver microsomes at 1 uM by LC/MS analysis. The class given is ADME, Microsome. A digest of the protocol: as §1

The IC50 is the concentration that inhibits the measured activity by half. As usually defined, the EC50 is the concentration that produces a half-maximal response. The Cmax is the highest concentration seen after dosing.

Chain of Dihydroorotate dehydrogenase (quinone), mitochondrial (Q02127 whole entry): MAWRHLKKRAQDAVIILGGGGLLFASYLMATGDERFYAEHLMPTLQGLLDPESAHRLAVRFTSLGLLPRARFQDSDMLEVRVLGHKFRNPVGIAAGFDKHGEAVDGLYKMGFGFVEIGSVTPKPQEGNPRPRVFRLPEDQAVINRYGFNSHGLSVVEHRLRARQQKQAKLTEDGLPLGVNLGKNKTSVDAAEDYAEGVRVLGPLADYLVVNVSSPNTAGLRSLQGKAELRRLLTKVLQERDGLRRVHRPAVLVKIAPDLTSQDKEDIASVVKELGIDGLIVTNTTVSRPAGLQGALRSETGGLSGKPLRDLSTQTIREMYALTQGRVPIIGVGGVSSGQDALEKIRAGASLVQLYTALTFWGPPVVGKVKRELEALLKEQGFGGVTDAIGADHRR

As for `Cc1cc(Nc2ccc3ccccc3c2)n2nccc2n1`, the IC50 was 0.4 µM in [1], 3.3 µM in data set [2] and over 100 µM in [3]. Moreover, the EC50 in the data set on Plasmodium falciparum turned out to be 0.91 µM.
`Cc1nc(Nc2ccc3ccccc3c2)c2cn[nH]c2n1`: the half-maximal inhibitory concentration (IC50) in data set [1] is over 100 µM. In addition, the EC50 in the data set on Plasmodium falciparum was over 12.5 µM.
With `Cc1cc(Nc2ccc3ccccc3c2)n2ncnc2c1`, the IC50 came out at 4.8 µM in data set [1] and 6.3 µM in [2]. The EC50 with Plasmodium falciparum was determined as 5.2 µM.
In turn, `Cc1nc(Nc2ccc3ncccc3c2)c2nc[nH]c2n1` came in with an IC50 in data set [1] of over 25 µM. Moreover, the EC50 with Plasmodium falciparum is 3.2 µM.
Regarding `Cc1nc(Nc2ccc3ccccc3c2)c2nc[nH]c2n1`, the IC50 in data set [1] is 0.44 µM; in data set [2], 11 µM; in data set [3] it was over 100 µM. Besides, the EC50 with Plasmodium falciparum was 2.2 µM.
With `Cc1nc(Nc2n[nH]cc2C#N)c2nc[nH]c2n1`, the IC50 in [1] was over 100 µM. Moreover, the EC50 with Plasmodium falciparum is over 25 µM.
For the compound `Cc1cc(NC(=O)c2ccc(C(F)(F)F)cc2)n2ncnc2n1`, the IC50 in data set [1], in [2] and in data set [3] was over 100 µM each time. In the data set with Plasmodium falciparum, the EC50 is over 50 µM.
As for `Cc1nc(Nc2cnc3ccccc3c2)c2nc[nH]c2n1`, in data set [1], half-maximal inhibition (IC50) required 27 µM. For the same compound, in the data set on Plasmodium falciparum, the EC50 was over 10 µM.
Regarding `Cc1cc(Nc2ccc(C(F)(F)F)cc2)n2ccnc2n1`, the t1/2 in the data set with Liver microsomes [4] was 6.13 h; in the data set on Liver [12], 0.863 h. The Drug metabolism result (in the data set with Liver microsomes [5]; in data set [10]) was “Not Active” in each case. In addition, the CLint with Liver microsomes [6] is 4.7 µL/min/mg; in the data set with Liver [11], 34 µL/min/mg. Further, the Activity was 56% in the data set with Plasmodium berghei and “Non-toxic” in the data set with Mus musculus. In data set [7], this compound displayed a concentration at 16 h of under 3 nM. This compound also displayed a concentration at 4 h in data set [8] of over 1000 nM. The compound further showed a Cmax in data set [9] of 3900 nM. Moreover, the figures for the IC50 in data set [1], in data set [2] and in [3] were 0.077 µM, 0.17 µM and over 100 µM, respectively. Moreover, the EC50 in the data set with Plasmodium falciparum turned out to be 0.32 µM.
For the compound `Cc1cc(NC(=O)c2ccccc2)n2ncnc2n1`, the IC50 in [1], in data set [2] and in [3] was over 100 µM each time. The EC50 with Plasmodium falciparum is over 100 µM.
For `Cc1nc(Nc2ccc3cc4ccccc4cc3c2)c2nc[nH]c2n1`, the IC50 in data set [1] is 4.8 µM; in data set [2] it was over 10 µM. Besides, the EC50 with Plasmodium falciparum worked out at 3.2 µM.
On to `Cc1cc(Nc2ccc3ccccc3c2)n2ccnc2n1`, for which the results for the IC50 in data set [1], in data set [2] and in data set [3] were 0.15 µM, 2.8 µM and over 100 µM, respectively. In the data set with Plasmodium falciparum, the EC50 came to 0.19 µM.
With `Cc1cc(Nc2ccc3ccccc3c2)c2nncn2n1`, the IC50 in data set [1] and in data set [2] was over 50 µM in each case. Also, the EC50 in the data set with Plasmodium falciparum is over 5 µM.

The record behind these values is ChEMBL document CHEMBL2169788, “Bioisosteric transformations and permutations in the triazolopyrimidine scaffold to identify the minimum pharmacophore required for inhibitory activity against Plasmodium falciparum dihydroorotate dehydrogenase” (J Med Chem, 2012).
